# Laboratory results as given in ChEMBL document CHEMBL4177764 (J Med Chem, 2018).
# The source made the active and inactive calls. No cut-off for these calls is given here.
# Key:
# [1] = target: Protein cereblon (Homo sapiens) (UniProt Q96SW2); test: Displacement of Atto565-Lenalidomide from CRBN fused with DDB1deltaB (unknown origin) by fluorescence polarization assay
# [2] = species on record: Homo sapiens; test: Antiproliferative activity against human CHLA20 cells after 72 hrs by CellTiter-Glo luminescent cell viability assay; assay type: functional, cell-based
# [3] = system: KARPAS-299; test: Antiproliferative activity against human KARPAS299 cells after 72 hrs by CellTiter-Glo luminescent cell viability assay; assay type: functional, cell-based
# [4] = species on record: Homo sapiens; test: Antiproliferative activity against human CHLA20 cells after 72 hrs in presence of ABCB1 inhibitor tariquidar by CellTiter-Glo luminescent cell viability assay; assay type: functional, cell-based
# [5] = system: SH-SY5Y; test: Antiproliferative activity against human SH-SY5Y cells after 72 hrs in presence of ABCB1 inhibitor tariquidar by CellTiter-Glo luminescent cell viability assay; assay type: functional, cell-based
# [6] = target: T1, ALK tyrosine kinase receptor (Homo sapiens, UniProt Q9UM73); test: Induction of ALK degradation in human CHLA20 cells at 100 nM after 4 hrs in presence of ABCB1 inhibitor tariquidar by immunoblot method; assay type: cell-based
# T1 sequence (Q9UM73 19-1620 limits assumed): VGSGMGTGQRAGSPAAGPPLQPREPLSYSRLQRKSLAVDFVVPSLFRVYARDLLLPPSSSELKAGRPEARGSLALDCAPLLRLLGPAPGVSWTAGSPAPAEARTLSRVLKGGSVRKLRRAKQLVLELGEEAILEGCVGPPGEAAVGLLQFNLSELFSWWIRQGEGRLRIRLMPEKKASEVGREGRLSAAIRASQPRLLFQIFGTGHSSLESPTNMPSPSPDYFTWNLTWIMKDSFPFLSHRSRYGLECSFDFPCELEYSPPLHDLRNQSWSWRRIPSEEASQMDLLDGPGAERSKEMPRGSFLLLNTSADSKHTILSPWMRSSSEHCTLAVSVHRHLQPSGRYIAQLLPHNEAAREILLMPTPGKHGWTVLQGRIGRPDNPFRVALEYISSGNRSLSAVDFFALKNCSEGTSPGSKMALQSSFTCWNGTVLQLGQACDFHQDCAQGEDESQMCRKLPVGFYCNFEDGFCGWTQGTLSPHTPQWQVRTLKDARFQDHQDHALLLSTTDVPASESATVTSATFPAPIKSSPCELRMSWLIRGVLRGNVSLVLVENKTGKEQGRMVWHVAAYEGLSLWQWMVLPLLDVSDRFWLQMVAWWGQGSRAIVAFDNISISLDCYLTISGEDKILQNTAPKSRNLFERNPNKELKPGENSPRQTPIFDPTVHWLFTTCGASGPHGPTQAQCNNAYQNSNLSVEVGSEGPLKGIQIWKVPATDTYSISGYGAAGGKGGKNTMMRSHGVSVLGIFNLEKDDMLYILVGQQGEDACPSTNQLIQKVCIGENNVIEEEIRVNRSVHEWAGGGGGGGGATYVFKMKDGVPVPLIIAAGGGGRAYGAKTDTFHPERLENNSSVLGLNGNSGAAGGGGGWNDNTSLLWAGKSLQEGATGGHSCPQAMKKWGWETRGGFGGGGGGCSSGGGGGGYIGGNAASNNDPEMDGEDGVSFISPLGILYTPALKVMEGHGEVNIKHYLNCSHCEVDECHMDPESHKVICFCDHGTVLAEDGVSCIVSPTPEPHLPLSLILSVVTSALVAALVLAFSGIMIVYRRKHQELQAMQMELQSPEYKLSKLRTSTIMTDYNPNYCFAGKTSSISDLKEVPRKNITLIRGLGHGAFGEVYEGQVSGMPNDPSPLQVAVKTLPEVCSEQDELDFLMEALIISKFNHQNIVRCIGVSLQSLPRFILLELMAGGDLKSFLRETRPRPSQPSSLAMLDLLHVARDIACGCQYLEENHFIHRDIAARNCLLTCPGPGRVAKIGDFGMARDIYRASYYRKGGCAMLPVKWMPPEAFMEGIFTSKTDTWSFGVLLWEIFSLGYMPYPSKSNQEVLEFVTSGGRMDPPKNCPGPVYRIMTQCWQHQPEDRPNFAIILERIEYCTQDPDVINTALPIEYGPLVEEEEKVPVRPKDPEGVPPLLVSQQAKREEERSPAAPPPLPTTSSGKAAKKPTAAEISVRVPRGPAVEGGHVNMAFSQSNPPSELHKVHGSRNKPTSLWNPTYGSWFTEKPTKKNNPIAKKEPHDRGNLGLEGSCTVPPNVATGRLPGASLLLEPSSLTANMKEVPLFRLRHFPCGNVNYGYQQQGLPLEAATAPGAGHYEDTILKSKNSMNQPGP
# In short: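 CHLA20 cells were co-treated with 125 nM tariquidar, then treated with 100 nM compound over a time course. ALK was read by immunoblot.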
# [7] = system: SU-DHL-1; test: Antiproliferative activity against human SU-DHL1 cells after 72 hrs by CellTiter-Glo luminescent cell viability assay; assay type: functional, cell-based
# [8] = target: T1, ALK tyrosine kinase receptor; test: Induction of ALK degradation in human Kelly cells at 100 nM after 8 hrs by immunoblot method; assay type: cell-based
# In short: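 Kelly cells were treated with 100 nM compound for varying times and lysed at each time point. ALK levels were read by immunoblot.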
# [9] = system: NCI-H3122; test: Antiproliferative activity against human NCI-H3122 cells after 72 hrs by CellTiter-Glo luminescent cell viability assay; assay type: functional, cell-based
# [10] = system: SH-SY5Y; test: Antiproliferative activity against human SH-SY5Y cells after 72 hrs by CellTiter-Glo luminescent cell viability assay; assay type: functional, cell-based
# [11] = target: Signal transducer and activator of transcription 3 (Homo sapiens) (UniProt P40763); test: Inhibition of STAT3 phosphorylation at Y705 in human Kelly cells at 250 nM after 6 to 48 hrs by immunoblot method; assay type: cell-based
# Signal transducer and activator of transcription 3 (Homo sapiens), sequence (P40763 whole entry): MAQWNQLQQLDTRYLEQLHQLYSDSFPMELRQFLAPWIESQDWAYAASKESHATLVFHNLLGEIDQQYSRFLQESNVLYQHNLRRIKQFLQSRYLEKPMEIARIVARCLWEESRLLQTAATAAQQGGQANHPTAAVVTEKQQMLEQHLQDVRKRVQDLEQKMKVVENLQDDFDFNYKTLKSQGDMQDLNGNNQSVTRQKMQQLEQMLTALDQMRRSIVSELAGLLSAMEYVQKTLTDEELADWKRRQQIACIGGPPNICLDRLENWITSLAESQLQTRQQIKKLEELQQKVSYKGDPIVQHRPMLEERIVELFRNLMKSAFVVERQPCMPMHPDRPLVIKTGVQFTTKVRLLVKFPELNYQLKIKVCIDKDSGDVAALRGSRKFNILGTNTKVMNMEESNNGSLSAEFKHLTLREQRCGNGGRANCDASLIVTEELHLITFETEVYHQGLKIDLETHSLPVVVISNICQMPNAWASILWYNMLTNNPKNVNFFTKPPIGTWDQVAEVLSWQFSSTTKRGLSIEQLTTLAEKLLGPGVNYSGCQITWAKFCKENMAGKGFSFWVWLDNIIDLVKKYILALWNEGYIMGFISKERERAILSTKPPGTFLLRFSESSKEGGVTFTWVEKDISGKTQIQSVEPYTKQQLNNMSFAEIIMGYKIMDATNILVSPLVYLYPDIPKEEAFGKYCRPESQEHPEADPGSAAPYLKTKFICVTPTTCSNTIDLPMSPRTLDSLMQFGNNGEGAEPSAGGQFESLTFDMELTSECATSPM
# [12] = target: Signal transducer and activator of transcription 3 (Homo sapiens) (UniProt P40763); test: Inhibition of STAT3 phosphorylation at Y705 in human CHLA20 cells at 250 nM after 6 to 48 hrs in presence of ABCB1 inhibitor tariquidar by immunoblot method; assay type: cell-based
# Protein cereblon (Homo sapiens), sequence (Q96SW2 whole entry, the tested form may be a part): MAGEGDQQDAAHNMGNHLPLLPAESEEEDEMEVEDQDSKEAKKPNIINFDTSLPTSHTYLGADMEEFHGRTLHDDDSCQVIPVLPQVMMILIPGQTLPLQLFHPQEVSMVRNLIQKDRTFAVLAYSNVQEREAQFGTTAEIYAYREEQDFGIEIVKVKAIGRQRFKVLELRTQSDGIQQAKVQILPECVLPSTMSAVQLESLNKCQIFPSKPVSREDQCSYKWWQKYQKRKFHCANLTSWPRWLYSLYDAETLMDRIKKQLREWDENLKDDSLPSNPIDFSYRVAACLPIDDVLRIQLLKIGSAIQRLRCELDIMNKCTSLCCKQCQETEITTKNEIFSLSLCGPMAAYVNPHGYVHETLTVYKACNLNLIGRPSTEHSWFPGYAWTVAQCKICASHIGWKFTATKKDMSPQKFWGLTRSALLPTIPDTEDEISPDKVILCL
Compound,inhibition [1],Activity [2],Activity [3],Activity [4],Activity [5],Activity [6],Activity [7],Activity [8],Activity [9],Activity [10],inhibition [11],inhibition [12]
COc1cc(N2CCN(CCOCCOCCNC(=O)CNc3cccc4c3C(=O)N(C3CCCNC3=O)C4=O)CC2)ccc1Nc1ncc(Cl)c(Nc2ccccc2S(=O)(=O)C(C)C)n1 (stereo unspecified),inactive,inactive,inactive,Active,Active,Active,inactive,Active,inactive,inactive,,
COc1cc(N2CCC(N3CCN(C)CC3)CC2)ccc1Nc1ncc(Cl)c(Nc2ccccc2S(=O)(=O)C(C)C)n1,,Active,Active,Active,Active,,Active,,Active,Active,,
Cc1cc(Nc2ncc(Cl)c(Nc3ccccc3S(=O)(=O)C(C)C)n2)c(OC(C)C)cc1C1CCN(CCOCCOCCNC(=O)CNc2cccc3c2C(=O)N(C2CCCNC2=O)C3=O)CC1 (stereo unspecified),inactive,inactive,inactive,Active,Active,Active,inactive,Active,inactive,inactive,,
Cc1cc(Nc2ncc(Cl)c(Nc3ccccc3S(=O)(=O)C(C)C)n2)c(OC(C)C)cc1C1CCNCC1,,Active,Active,Active,Active,,Active,,Active,Active,inactive,inactive
